Measured values from ChEMBL document CHEMBL5137129, “Anti-HIV Macrocyclic Daphnane Orthoesters with an Unusual Macrocyclic Ring from Edgeworthia chrysantha” (J Nat Prod, 2022).

Tests used:
[1] = system: Human immunodeficiency virus 1; experiment: Anti-HIV activity against Human immunodeficiency virus 1 […] infected in human MT4 cells assessed as inhibition of viral infection measured after 4 days by serial dilution based p24 ELISA analysis; assay type: functional, organism-based; conditions: Human immunodeficiency virus 1, MT4, 96 h
Outline: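 HIV-1 NL4-3 at MOI 0.001 infected MT4 cells with compounds present at various concentrations (4-fold serial dilutions across the inhibitory phase). Fresh compound-containing medium was added 48 h post-infection. Replication was read by p24 ELISA at 4 days post-infection. Dose-response curves came from three independent experiments.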

MT4 = experiment: Cytotoxicity against human MT4 cells assessed as inhibition of cell growth by measuring ATP by CellTiter-Glo luminescent cell viability assay; assay type: toxicity, cell-based
Outline: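 MT4 cells were cultured in parallel with the anti-HIV-1 cultures (NL4-3, MOI 0.001, 4 days, medium with compound refreshed at 48 h). Viability was read as ATP of metabolically active cells by CellTiter-Glo luminescence. Dose-response curves came from three independent experiments.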

C=C(C)[C@@]12OC34CCC/C=C\CCCC[C@H](CCC)[C@H]5[C@H](C)C(=O)[C@@]6(O)[C@H](O)[C@@]7(CO)O[C@H]7[C@@H]([C@H]1O3)[C@](O4)([C@H](C)[C@H]2OC(C)=O)[C@H]56
EC50 [1]: 8.4 nM
IC50 (MT4): > 32 nM

C=C(C)[C@@]12OC34CCC/C=C\CCCC[C@H](CCC)[C@@H]5[C@@H]6[C@]7(O[C@]5(C)OC7=O)[C@H](O)[C@@]5(CO)O[C@H]5[C@@H]([C@H]1O3)[C@]6(O4)[C@H](COC(=O)C(C)C)[C@H]2OC(C)=O
EC50 [1]: 29.3 nM
IC50 (MT4): > 32 nM

C=C(C)[C@@]12OC34CCC/C=C\CCCC[C@H](CCC)[C@@H]5[C@@H]6[C@]7(O[C@]5(C)OC7=O)[C@H](O)[C@@]5(CO)O[C@H]5[C@@H]([C@H]1O3)[C@]6(O4)[C@H](COC(=O)c1ccccc1)[C@H]2OC(C)=O
EC50 [1]: > 32 nM
IC50 (MT4): > 32 nM

C=C(C)[C@@]12OC34CCC/C=C\CCCC[C@H](CCC)[C@H]5[C@H](C)C(=O)[C@@]6(O)[C@H](O)[C@@]7(CO)O[C@H]7[C@@H]([C@H]1O3)[C@](O4)([C@H](COC(=O)C(C)C)[C@H]2OC(C)=O)[C@H]56
EC50 [1]: 2.9 nM
IC50 (MT4): 21.3 nM

C=C(C)[C@@]12OC34CCC/C=C\CCCC[C@H](CCC)[C@@H]5[C@@H]6[C@]7(O[C@]5(C)OC7=O)[C@H](O)[C@@]5(CO)O[C@H]5[C@@H]([C@H]1O3)[C@]6(O4)[C@H](C)[C@H]2OC(C)=O
EC50 [1]: > 32 nM
IC50 (MT4): > 32 nM

C=C(C)[C@]12C[C@@H](COC(=O)c3ccccc3)[C@@]34OC5(O[C@@H]1[C@@H]3[C@@H]1O[C@]1(CO)[C@@H](O)[C@@]1(O)[C@H]4[C@H]([C@H](C)[C@@H]1OC(=O)c1ccccc1)[C@H](C)CCCCCC[C@H]5O)O2
IC50 (MT4): > 32 nM
